The record followed here is ChEMBL document CHEMBL1129972 (J Med Chem, 1997).

Test [1] addresses T1, Angiotensin II receptor (AT-1) type-1 (Rattus norvegicus, UniProt P29089+P25095).
T1 sequence (P29089 whole entry): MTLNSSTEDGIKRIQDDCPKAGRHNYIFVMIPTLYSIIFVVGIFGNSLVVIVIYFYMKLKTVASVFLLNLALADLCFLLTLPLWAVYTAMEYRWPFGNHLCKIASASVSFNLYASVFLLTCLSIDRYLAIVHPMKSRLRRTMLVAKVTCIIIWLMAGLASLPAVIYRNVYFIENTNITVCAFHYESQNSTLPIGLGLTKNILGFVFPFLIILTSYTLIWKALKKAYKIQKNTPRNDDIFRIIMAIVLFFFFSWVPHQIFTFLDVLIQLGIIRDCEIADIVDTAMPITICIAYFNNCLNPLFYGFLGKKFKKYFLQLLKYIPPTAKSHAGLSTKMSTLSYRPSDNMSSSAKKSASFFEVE
T1 sequence (P25095 whole entry): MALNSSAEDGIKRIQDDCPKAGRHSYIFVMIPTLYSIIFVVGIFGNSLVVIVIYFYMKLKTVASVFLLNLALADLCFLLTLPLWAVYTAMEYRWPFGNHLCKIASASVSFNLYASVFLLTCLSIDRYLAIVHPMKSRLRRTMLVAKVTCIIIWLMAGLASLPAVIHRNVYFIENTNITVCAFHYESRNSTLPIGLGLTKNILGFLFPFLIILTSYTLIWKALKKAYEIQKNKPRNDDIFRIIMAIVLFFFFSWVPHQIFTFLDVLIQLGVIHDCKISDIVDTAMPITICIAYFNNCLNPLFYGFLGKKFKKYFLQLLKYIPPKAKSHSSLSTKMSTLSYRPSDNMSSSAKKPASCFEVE
Description: Inhibitory concentration against [125 I]Ang II binding to rat pituitary membranes Angiotensin II receptor type 1 without 0.2% bovine serum albumin.

The target of test [2] is T1, Angiotensin II receptor (AT-1) type-1. Nature of the test: Inhibitory concentration against specific binding of [125 I]Ang II to rat pituitary membranes (Angiotensin II receptor, type 1) in presence of 0.2% bovine serum albumin. The test is classed as cell membranes, Membrane.
The species entered for test [3] is Oryctolagus cuniculus. Description: Concentration which produces 50% of maximal contractile response at rabbit aorta strips. It counts as functional. The gist of the method: (§1)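 Thoracic aortic rings (2 mm) from male New Zealand white rabbits (2.5–3.5 kg, pentobarbitone-anesthetized) in Krebs' bicarbonate buffer, 38.5 °C, pH 7.4, 95% O2/5% CO2; isometric tension, 2 g resting, ~90 min equilibration with one 300 nM Ang II challenge. Control cumulative Ang II curve (3×10^-10–10^-7 M), then cumulative test-compound curve 3×10^-10–10^-5 M; response as % of control Ang II maximum.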

The species entered for test [4] is Oryctolagus cuniculus. Nature of the test: Contractile activity in isolated rabbit aortic rings. It counts as functional, Aorta. The gist of the method: as §1

Bridge positions count the residues as written; N and C are the ends. Square brackets hold non-standard residues; d marks the D form. Peptide text beside a SMILES is read from it. Pen = CC(C)(S)[C@H](N)C(=O)O; hCys = N[C@@H](CCS)C(=O)O

As to `NC(N)=NCCC[C@H](NC(=O)[C@@H](N)CC(=O)O)C(=O)N[C@H]1CSSC[C@@H](C(=O)N[C@@H](Cc2c[nH]cn2)C(=O)N2CCC[C@H]2C(=O)N[C@@H](Cc2ccccc2)C(=O)O)NC(=O)[C@H](Cc2ccc(O)cc2)NC1=O` (H-DRCYCHPF-OH; disulfide 3-5), the IC50 (in general, the concentration needed to halve the response being measured) in test [1] stood at 2.9 nM; in test [2], 28 nM. For `CC[C@H](C)[C@H](NC(=O)[C@H](Cc1ccc(O)cc1)NC(=O)[C@@H](NC(=O)[C@H](CCCNC(=N)N)NC(=O)[C@@H](N)CC(=O)O)C(C)C)C(=O)N[C@@H](Cc1cnc[nH]1)C(=O)N1CCC[C@H]1C(=O)N[C@@H](Cc1ccccc1)C(=O)O` [ANGIOTENSIN II], the EC50 – broadly, the concentration needed to bring the measured effect to its halfway point – in the test filed under Oryctolagus cuniculus [3] came to 2.6 nM. Regarding `CC[C@H](C)[C@@H](C(=O)N[C@@H](Cc1cnc[nH]1)C(=O)N1CCC[C@H]1C(=O)N[C@@H](Cc1ccccc1)C(=O)O)N1Cc2cc(NC(=O)[C@H](CCCN=C(N)N)NC(=O)[C@@H](N)CC(=O)O)ccc2[C@@H](Cc2ccc(O)cc2)C1=O`, in test [1], the IC50 is recorded as greater than 100000 nM.

As to `CC[C@H](C)[C@@H](C(=O)N[C@@H](Cc1c[nH]cn1)C(=O)N1CCC[C@H]1C(=O)N[C@@H](Cc1ccccc1)C(=O)O)N1CCC(CNC(=O)[C@H](CCCN=C(N)N)NC(=O)[C@@H](N)CC(=O)O)=C[C@@H](Cc2ccc(O)cc2)C1=O`, the EC50 in the test filed under Oryctolagus cuniculus [3] turned out to be 830 nM. This compound gave an IC50 in test [1] of 2.8 nM. In test [1], `CC[C@H](C)[C@@H](C(=O)N[C@@H](Cc1c[nH]cn1)C(=O)N1CCC[C@H]1C(=O)N[C@@H](Cc1ccccc1)C(=O)O)N1CCC(CNC(=O)[C@H](CCCN=C(N)N)NC(=O)[C@@H](N)CC(=O)O)=C[C@H](Cc2ccc(O)cc2)C1=O` came in with an IC50 of 2 nM.

For `CC1(C)SSC(C)(C)[C@@H](C(=O)N[C@@H](Cc2c[nH]cn2)C(=O)N2CCC[C@H]2C(=O)N[C@@H](Cc2ccccc2)C(=O)O)NC(=O)[C@H](Cc2ccc(O)cc2)NC(=O)[C@H]1NC(=O)[C@H](CCCN=C(N)N)NC(=O)[C@@H](N)CC(=O)O` (H-DR[Pen]Y[Pen]HPF-OH; disulfide 3-5), it took 217 nM to reach a half-maximal effect in the test filed under Oryctolagus cuniculus [3] (EC50). The IC50 in test [1] was determined as 0.9 nM; in test [2], 3.8 nM. As for `CC[C@H](C)[C@@H](C(=O)N[C@@H](Cc1c[nH]cn1)C(=O)N1CCC[C@H]1C(=O)N[C@@H](Cc1ccccc1)C(=O)O)N1Cc2cc(NC(=O)[C@H](CCCN=C(N)N)NC(=O)[C@@H](N)CC(=O)O)ccc2[C@H](Cc2ccc(O)cc2)C1=O`, the IC50 in test [1] is greater than 100000 nM. With `NC(N)=NCCC[C@H](NC(=O)[C@@H](N)CC(=O)O)C(=O)N[C@H]1CCSSCC[C@@H](C(=O)N[C@@H](Cc2c[nH]cn2)C(=O)N2CCC[C@H]2C(=O)N[C@@H](Cc2ccccc2)C(=O)O)NC(=O)[C@H](Cc2ccc(O)cc2)NC1=O` (H-DR[hCys]Y[hCys]HPF-OH; disulfide 3-5), in the test filed under Oryctolagus cuniculus [4], the pD2 amounted to 8.48. The 50% inhibitory concentration (IC50) in test [1] is reported as 1.7 nM; in test [2], 15.4 nM.
